# SR-BI HDL uptake = mouse SR-BI HDL lipid transfer inhibition | Q61009 | ldlA[mSR-BI] CHO cells, DiI-HDL uptake fluorescence, 3 h | inhibition, % at 12.5 µM | 320,000 tested, 0.96% active | AID 488896;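 active means mean replicate inhibition of at least 70% and a set share of replicates each scoring 70 or more; inconclusive means meets just one of the two criteria; inactive means fails both criteria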;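 further: 0% = median of neutral control wells and 100% = median of positive control wells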
# CAL PDZ FP-1 = inhibitors of human CAL PDZ peptide binding | Q9HD26 | purified CAL PDZ, TMR-peptide fluorescence polarization, 1 h | inhibition, % at 20 µM | 330,000 tested, 0.02% active | AID 504414;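 active means highest replicate inhibition of at least 40%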;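 further: plate controls were DMSO neutral control wells for no effect and unlabeled competitor peptide control wells for full effect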
#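 System: tagged CAL PDZ domain. Schedule: 1 h room-temperature incubation prior to read. Signal: fluorescence polarization (mP). Measure: percent inhibition from loss of millipolarization.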
# CAL PDZ FP-2 = inhibitors of human CAL PDZ peptide binding; purified CAL PDZ, TMR-peptide fluorescence polarization, 1 h; inhibition, % at 24.9 µM; 300,000 tested, 0.92% active; AID 602252;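 active means mean inhibition of at least 30% with at least half of replicates also reaching 30%; inconclusive means no clear call, values can overlap the other calls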;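 further: 0% = DMSO neutral control and 100% = excess unlabeled competitor peptide PRC23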
# dFosB act = activators of mouse delta FosB homodimer; purified delta FosB, TAMRA-CDK5 oligo fluorescence polarization; percent of positive-control signal above neutral wells; 340,000 tested, 0.99% active; activation, % at 25 µM;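 active means mean activation above about 17%, with every replicate also reaching it, limit read from the data, passing the limit was not always enough; inconclusive means only one of the two conditions met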
# Target sequence (P13346 whole entry, looked up): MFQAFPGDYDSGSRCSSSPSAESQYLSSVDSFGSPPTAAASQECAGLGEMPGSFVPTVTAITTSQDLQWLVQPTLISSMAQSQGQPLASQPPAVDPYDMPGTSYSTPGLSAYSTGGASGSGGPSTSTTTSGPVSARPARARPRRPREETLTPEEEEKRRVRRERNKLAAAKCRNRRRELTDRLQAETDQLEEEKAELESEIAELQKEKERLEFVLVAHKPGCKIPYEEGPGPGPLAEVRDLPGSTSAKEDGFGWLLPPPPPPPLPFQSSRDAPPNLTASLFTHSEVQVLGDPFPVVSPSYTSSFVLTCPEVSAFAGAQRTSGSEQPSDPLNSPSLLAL
# SR-BI uptake up = SR-BI HDL lipid transfer activation | CHO ldlA[mSR-BI] cells, DiI-HDL uptake fluorescence, 3 h; 100 = double the neutral-control signal | activation, % at 12.5 µM | 320,000 tested, 0.096% active;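 active means mean replicate activation of at least 60% and every replicate at or above 60%; inconclusive means mean or all-replicate condition met, but not both; inactive means mean below 60% and not all replicates reaching 60%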;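 further: 0% = median plate neutral-control signal and 100% = twice that signal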
#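 Test system: SR-BI-overexpressing, LDLR-lacking CHO cells. Measured by: DiI fluorescence, bottom read. Medium: Ham's F12 with 0.5% BSA, HEPES 25 mM, pH 7.4. Timing: 3 h uptake period with compound, 37 °C.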
# An asterisk follows results filed as active; ? = inconclusive; · = no result shown. Sampled rows, rich in hits. Any-hit rate of the full collection: about 2.8%.
SMILES,SR-BI HDL uptake,CAL PDZ FP-1,CAL PDZ FP-2,dFosB act,SR-BI uptake up
COc1cc(CC(=O)OCC(=O)Nc2ccc(N(C)C)cc2)cc(OC)c1OC,15.2,1.2,1.3,2.1,-15.2
COc1ccc(/C=N/OCC(=O)NCc2cccs2)c(OC)c1,49.9,-0.4,0.4,-2.6,-49.9
COc1cccc(CN(C)C(=O)CN2C(=O)NC(c3ccccc3)(c3ccccc3)C2=O)c1,-7.1,0.0,79.0*,-19.0,7.1
O=c1cc(Cl)nc2ccccn12,16.6,-0.2,37.7*,1.6,-16.6
NC(=O)CC(NC(=O)c1ccc(Br)cc1)c1ccc(NC2CCCCCC2)c([N+](=O)[O-])c1 (stereo not drawn),-17.6,-0.3,-6.5,-8.5,17.6
COc1ccc(NC(=O)Cn2cc(C(C)=O)c3ccccc32)cc1,-0.5,·,-0.5,-3.3,0.5
COc1ccc2nc(C)cc(SCC(=O)Nc3c(C)cc(C)cc3C)c2c1,-4.3,-2.4,·,7.9,4.3
O=C(O)c1ccc(N2CCN(Cc3ccc4c(c3)OCO4)CC2)c([N+](=O)[O-])c1,12.5,-1.0,10.0,-4.8,-12.5
COc1ccc(C(CNC(=O)c2oc3ccccc3c2C)N2CCCC2)cc1 (stereo not drawn),18.1,-1.9,-0.9,0.1,-18.1
O=C(CSc1nnc2ccccn12)Nc1ccc(S(=O)(=O)N2CCOCC2)cc1,-22.8,0.5,-3.6,0.1,22.8
CN(C)CCOC1c2ccccc2CCc2ccc3ccccc3c21 (stereo not drawn),-436.1,-1.0,·,-4.7,436.1*
CCN1/C(=N\N)c2cccc3cccc1c23,-25.4,-6.9,2.6,-1.3,25.4
CSc1cccc(NC(=O)CC2Oc3ccccc3NC2=O)c1 (stereo not drawn),19.8,0.2,-7.3,36.8*,-19.8
Cc1cccc(C)c1NC(=O)CN1CCN(CCCC(c2ccc(F)cc2)c2ccc(F)cc2)CC1,55.3,-0.3,-7.8,-3.6,-55.3
CN(Cc1ccccc1)C(=O)c1ccc(NC(=O)c2ccccc2)cc1,24.0,-1.8,-0.8,-3.9,-24.0
Cc1onc(-c2ccccc2)c1C(=O)NCC(O)c1ccccc1 (stereo not drawn),-3.0,0.6,-4.6,-0.3,3.0
CCCCn1c(N)c(N(CC(C)C)C(=O)C2CCN(S(=O)(=O)c3ccc(C)cc3)CC2)c(=O)[nH]c1=O,-14.9,-1.3,·,56.0*,14.9
Cc1cccc(NC(=S)NNC(=O)Cc2ccccc2)c1,-211.4,-2.5,-1.4,6.2,211.4*
CCN(Cc1ccccc1)C(=O)CSc1ncn[nH]1,-20.4,-2.1,9.2,2.7,20.4
O=c1cc(NCc2ccccc2)nc2ccccn12,2.4,-0.1,-2.2,-3.5,-2.4
CC1CCN(c2nnc(-c3ccccc3)c3ccccc23)CC1,83.7*,·,-4.5,-10.2,-83.7
CCOc1cc(-c2nc(-c3ccc(OC)cc3)no2)cc(OCC)c1OCC,75.1*,-0.2,-0.2,5.6,-75.1
Cc1oc(-c2ccccc2)nc1C(=O)OCC(=O)NC(=O)NCC(C)C,13.9,-0.1,36.8*,-11.5,-13.9
Cc1cnn(CCC(=O)NNC(=S)NCC(C)C)c1,-21.5,-0.4,-5.7,-0.7,21.5
COc1cc(C(=O)Oc2ccc(/C=N/NC(=O)c3ccncc3)cc2)cc(OC)c1OC,72.9*,-3.3,-7.4,-14.9,-72.9
SMILES,SR-BI HDL uptake,CAL PDZ FP-1,CAL PDZ FP-2,dFosB act,SR-BI uptake up
O=C(Nc1ccc(Cl)cc1)Nc1nc(-c2ccccc2O)cs1,·,-0.3,-0.2,-3.3,·
COc1ccccc1C(=O)Nc1ccnn1C1CCN(Cc2ccn[nH]2)CC1,-35.5,-1.4,-1.0,2.2,·
COc1ccccc1CNC(=O)COc1ccccc1OC,-0.2,·,-3.6,2.6,0.2
Cc1cc(=O)n2nc(N3CCC(C(=O)NCc4cccc(Br)c4)CC3)sc2n1,19.1,-0.7,119.0*,-20.1,-19.1
O=C(COc1ccc(S(=O)(=O)N2CCOCC2)cc1)N1CCc2ccccc2C1,4.5,-1.3,-3.1,-5.1,-4.5
Cc1onc(-c2c(F)cccc2Cl)c1C(=O)OCC(=O)c1c[nH]c2ccccc12,11.4,-1.9,-2.3,13.8,-11.4
CC(C)Sc1nnc(SCC(=O)NCCCN2CCCC2=O)s1,-14.7,0.0,44.1*,0.2,14.7
CCN(CC)c1ccc(-n2cc3c(=O)n(C)c(=O)n(C)c3c2)cc1,73.5*,0.2,2.4,-7.7,-73.5
O=C(NNC(=O)c1ccccc1O)c1ccc(Cl)c(S(=O)(=O)N2CCc3ccccc32)c1,117.5*,-2.2,-7.8,-8.4,-117.4
Cc1ccc(NC(=O)CCC(=O)NNC(=O)c2ccccc2)c(C)c1,-17.0,-0.1,-1.3,-1.2,17.0
COc1ccc(/C=N\NC(=O)c2ccccc2F)cc1COc1ccc(F)cc1F,-5.6,-2.8,-4.8,-18.0,5.6
Cc1ccc(C(=O)O)cc1NC(=O)c1cccs1,-5.6,-0.9,4.4,2.1,11.7
Cc1nc(NC(=O)CC(C)C)sc1-c1csc(Nc2ccc(Cl)cc2Cl)n1,59.4,-0.6,-1.6,1.5,-59.4
Cc1ccc(C(=O)Nc2cccc(-c3ccc(N4CCOCC4)nn3)c2)cc1[N+](=O)[O-],73.3*,-1.5,-0.7,2.5,-73.3
Cc1cc(C)c(C)c(S(=O)(=O)N2CCN(C(=O)C3CCC3)CC2)c1C,34.9,-2.9,-2.7,-1.6,-34.9
COc1ccc(-c2c(-c3ccc(OC)nc3)c3ccccc3n2C)cc1,77.5*,0.1,-3.3,-4.0,-77.5
C/C(=N\N1C(=O)c2ccccc2NC1c1ccco1)c1ccccc1O (stereo not drawn),-85.8,-2.3,-0.9,-3.3,85.8*
Cc1cccc(NC(=O)c2ccc(N3CCOCC3)c([N+](=O)[O-])c2)n1,24.0,1.1,-2.7,-8.2,-24.0
CSc1ccc(C(C(C(=O)c2cccs2)N2CCOCC2)N2CCOCC2)cc1 (stereo not drawn),-65.3,-2.2,-4.8,-5.5,65.3*
N#CCc1ccc(OC(=O)Nc2ccccc2)cc1,-3.6,·,114.5*,6.6,3.6
CC(=O)c1ccc(NC(=O)COC(=O)c2ccccc2Sc2ccccc2C#N)cc1,6.8,-2.8,2.1,39.5*,-6.8
COC(=O)c1c(-c2ccc(N(C)C)cc2)sc2ccc(OC)cc12,78.9*,0.4,-0.9,-2.3,-78.9
O=C(N/N=C/c1ccc(OC(F)F)cc1OC(F)F)c1cccc(S(=O)(=O)N2CCOCC2)c1,82.8*,-1.0,1.5,-12.8,-82.8
O=C(CCN1C(=O)/C(=C/c2ccc(F)cc2)SC1=S)NCCc1ccc(O)cc1,-7.3,-8.2,-4.2,67.6*,7.3
